Measurements reported in ChEMBL document CHEMBL5252513, “Identification of a Benzoisoxazoloazepine Inhibitor (CPI-0610) of the Bromodomain and Extra-Terminal (BET) Family as a Candidate for Human Clinical Trials” (J Med Chem, 2016).
The source made the active and inactive calls. The rule behind the calls is not given here.

How the values were obtained:
[1] = molecular target: T1, Bromodomain-containing protein 4 (Homo sapiens, UniProt O60885); assay: Inhibition of BRD4 BD1 in human MV4-11 cells assessed as reduction of MYC RNA expression after 4 hrs by PCR analysis; type: cell-based
[2] = Protein binding in dog plasma; type: ADME, cell-free, Canis lupus familiaris; details: read-out: PPB (converted)
[3] = Protein binding in mouse plasma; type: ADME, cell-free; details: read-out: PPB (converted)
[4] = Intrinsic clearance in human liver microsomes; type: ADME, Microsome; details: read-out: CLH
[5] = molecular target: T1, Bromodomain-containing protein 4; assay: Inhibition of BRD4 BD1 (unknown origin) using biotinylated ligand incubated for 60 mins by TR-FRET assay
[6] = Intrinsic clearance in rat liver microsomes; type: ADME, Microsome
[7] = Protein binding in rat plasma; type: ADME, cell-free; details: read-out: PPB (converted)
[8] = Intrinsic clearance in dog liver microsomes; type: ADME, Canis lupus familiaris, Microsome; details: read-out: CLH
[9] = Protein binding in human plasma; type: ADME, cell-free; details: read-out: PPB (converted)
[10] = Intrinsic clearance in mouse liver microsomes; type: ADME, Microsome; details: read-out: CLH
[11] = Cmax in rat at 10 mg/kg,po; type: ADME, organism-based; design: dose 10 mg/kg, route po; details: in vivo
[12] = Volume of distribution at steady state in rat at 1 mg/kg,iv; type: ADME, organism-based; details: in vivo, read-out: Vdss
[13] = Oral bioavailability in rat at 10 mg/kg; type: ADME, organism-based; details: in vivo
[14] = Total clearance in rat at 1 mg/kg,iv; type: ADME, organism-based; details: in vivo
[15] = Unbound AUC in rat at 10 mg/kg,po; type: ADME, organism-based; details: in vivo
[16] = Unbound clearance in rat at 1 mg/kg,iv; type: ADME, organism-based; details: in vivo
[17] = Half life in rat plasma at 1 mg/kg,iv; type: ADME, organism-based
[18] = Tmax in rat at 10 mg/kg,po; type: ADME, organism-based; details: in vivo
[19] = AUC (0 to infinity) in rat at 10 mg/kg,po; type: ADME, organism-based; design: dose 10 mg/kg, route po; details: in vivo
[20] = Clearance in rat assessed as liver blood flow at 1 mg/kg,iv; type: ADME, organism-based; details: in vivo
[21] = molecular target: T1, Bromodomain-containing protein 4; assay: Displacement of biotinylated JQ1 from BRD4 BD1 (unknown origin) incubated for 20 mins by AlphaLISA assay
[22] = tested on: MV4-11; assay: Antitumor activity against human MV4-11 cells xenografted in BALB/c mouse assessed as modest tumor growth inhibition at 2 mg/kg,iv BIW for 28 days; type: functional, organism-based; details: time 28.0 day
[23] = tested on: MV4-11; assay: Antitumor activity against human MV4-11 cells xenografted in BALB/c mouse assessed as slower tumor regrowth after drug therapy removal at 2 mg/kg,iv BIW in presence of at 10 mg/kg,sc BID for 28 days and measured after 28 days; type: functional, organism-based; details: time 28.0 day
[24] = tested on: MV4-11; assay: Antitumor activity against human MV4-11 cells xenografted in BALB/c mouse assessed as complete tumor growth inhibition at 2 mg/kg,iv BIW in presence of at 10 mg/kg,sc BID for 28 days; type: functional, organism-based; details: time 28.0 day
[25] = Toxicity against BALB/c mouse plasma xenografted with human MV4-11 cells assessed as body weight loss at 2 mg/kg,iv BIW in presence of at 10 mg/kg,sc BID for 28 days; type: organism-based; details: in vivo, 672 h, time 28 day
Summary of the method: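 MV-4-11 acute myeloid leukemia mouse xenograft; BET inhibitor given subcutaneously 10 mg/kg twice daily, doxorubicin 2 mg/kg IV twice weekly, alone or combined, for 28 days; body weight change (%) tracked over treatment against vehicle.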

[26] = Cmax in rat at 5 mg/kg,po; type: ADME, organism-based; design: dose 5 mg/kg, route po; details: in vivo
[27] = Unbound AUC in rat at 5 mg/kg,po; type: ADME, organism-based; details: in vivo
[28] = Tmax in rat at 5 mg/kg,po; type: ADME, organism-based; details: in vivo
[29] = Oral bioavailability in rat at 5 mg/kg; type: ADME, organism-based; details: in vivo
[30] = AUC (0 to infinity) in rat at 5 mg/kg,po; type: ADME, organism-based; design: dose 5 mg/kg, route po; details: in vivo
[31] = molecular target: T1, Bromodomain-containing protein 4; assay: Inhibition of BRD4 BD1 in human Raji cells assessed as reduction of MYC RNA expression after 4 hrs by PCR analysis; type: cell-based

Row | Structure (SMILES) | EC50 [1] | fraction unbound [2] | fraction unbound [3] | predicted hepatic clearance [4] | IC50 [5] | predicted hepatic clearance (CLH) [6] | fraction unbound [7] | predicted hepatic clearance [8] | fraction unbound [9] | predicted hepatic clearance [10] | also measured
1 | COc1ccc(C2=N[C@@H](CC(N)=O)c3onc(C)c3-c3ccccc32)cc1 | 170 nM | 0.14 | 0.11 | 8 mL/min/kg | 48 nM | 33 mL/min/kg | 0.21 | 26 mL/min/kg | 0.12 | 83 mL/min/kg | 
2 | Cc1noc2c1-c1ccc(-c3cn(C)cn3)cc1C(c1ccc(Cl)cc1)=N[C@H]2CC(N)=O | 30 nM | 0.11 | 0.11 | 11 mL/min/kg | 11 nM | < 10 mL/min/kg | 0.14 | 23 mL/min/kg | 0.14 | 28 mL/min/kg | 
3 | COc1ccc2c(c1)C(c1ccc(Cl)cc1)=N[C@@H](CC(N)=O)c1onc(C)c1-2 | 64 nM | 0.03 | 0.03 | 9 mL/min/kg | 17 nM | 35 mL/min/kg | 0.06 | 21 mL/min/kg | 0.05 | 26 mL/min/kg | Cmax [11]: 1600 nM; Vd [12]: 1.7 L/kg; bioavailability [13]: 60%; clearance [14]: 36.7 mL/min/kg; fAUC [15]: 0.51 µM·h; CL free [16]: 617 mL/min/kg; half-life [17]: 38.4 min; Tmax [18]: 49.8 min; AUC(0-inf) [19]: 8.5 µM·h; QH [20]: 66%
4 | Cc1noc2c1-c1ccccc1C(c1ccc(Cl)cc1)=N[C@H]2CC(=O)OC(C)(C)C |  |  |  |  |  |  |  |  |  |  | IC50 [21]: 580 nM
5 | Cc1noc2c1-c1ccccc1C(c1ccc(Cl)cc1)=NC2 |  | < 0.01 | 0.01 | 15 mL/min/kg |  | 40 mL/min/kg | 0.01 | 29 mL/min/kg | 0.01 | 52 mL/min/kg | 
6 | Cc1onc2c1-c1ccccc1C(c1ccc(Cl)cc1)=NC2 |  |  |  |  | 1300 nM |  |  |  |  |  | 
7 | CCNC(=O)C[C@@H]1N=C(c2ccc(Cl)cc2)c2ccccc2-c2c(C)noc21 | 210 nM | 0.02 | 0.01 | 18 mL/min/kg | 52 nM | 42 mL/min/kg | 0.04 | 29 mL/min/kg | 0.02 | 61 mL/min/kg | 
8 | COc1cccc2c1C(=O)c1c(O)c3c(c(O)c1C2=O)C[C@@](O)(C(=O)CO)C[C@@H]3O[C@H]1C[C@H](N)[C@H](O)[C@H](C)O1 [DOXORUBICIN] |  |  |  |  |  |  |  |  |  |  | Activity [22]: Active; Activity [23]: Active; Activity [24]: Active; Activity [25]: Non-Toxic
9 | Cc1noc2c1-c1ccccc1C(c1ccc(Cl)cc1)=N[C@@H]2CC(=O)OC(C)(C)C |  |  |  |  | > 80000 nM |  |  |  |  |  | 
10 | Cc1noc2c1-c1ccccc1C(c1ccc(C#N)cc1)=N[C@H]2CC(N)=O | 220 nM | 0.22 | 0.13 | 9 mL/min/kg | 94 nM | 16 mL/min/kg | 0.33 | < 14 mL/min/kg | 0.11 | 29 mL/min/kg | Vd [12]: 1.2 L/kg; Cmax [26]: 1800 nM; fAUC [27]: 2 µM·h; clearance [14]: 21.7 mL/min/kg; CL free [16]: 65 mL/min/kg; Tmax [28]: 49.8 min; half-life [17]: 39.6 min; bioavailability [29]: 56%; AUC(0-inf) [30]: 5.9 µM·h; QH [20]: 39%
11 | Cc1noc2c1-c1ccc(=O)n(C)c1C(c1ccc(Cl)cc1)=NC2 | 2900 nM |  |  |  | 750 nM |  |  |  |  |  | 
12 | Cc1noc2c1-c1ccccc1C(c1ccc(Cl)cc1)=NN2 |  |  |  |  | 880 nM |  |  |  |  |  | 
13 | Cc1noc2c1-c1c[nH]c(=O)cc1C(c1ccc(Cl)cc1)=NC2 | 1100 nM |  |  |  | 530 nM |  |  |  |  |  | 
14 | Cc1noc2c1-c1cn(C)nc1C(c1ccc(Cl)cc1)=NC2 | 2600 nM |  |  |  | 590 nM |  |  |  |  |  | 
15 | Cc1cccc2c1C(c1ccc(Cl)cc1)=N[C@@H](CC(N)=O)c1onc(C)c1-2 | 140 nM | 0.02 | 0.02 | 11 mL/min/kg | 13 nM | 37 mL/min/kg | 0.04 | 24 mL/min/kg | 0.02 | 47 mL/min/kg | Vd [12]: 2.5 L/kg; Cmax [26]: 1200 nM; fAUC [27]: 0.2 µM·h; clearance [14]: 41.7 mL/min/kg; CL free [16]: 1050 mL/min/kg; Tmax [28]: 120 min; half-life [17]: 59.4 min; bioavailability [29]: 92%; AUC(0-inf) [30]: 4.9 µM·h; QH [20]: 76%
16 | Cc1noc2c1-c1ccnc(N)c1C(c1ccc(Cl)cc1)=NC2 |  |  |  |  | 90 nM |  |  |  |  |  | EC50 [31]: 720 nM
17 | CCNC(=O)NC1N=C(c2ccc(Cl)cc2)c2ccccc2-c2c(C)noc21 (stereo not given) | 100 nM | 0.02 | 0.03 | 13 mL/min/kg | 33 nM | 29 mL/min/kg | 0.02 | 21 mL/min/kg | 0.03 | 38 mL/min/kg | 
18 | Cc1noc2c1-c1ccccc1C(c1ccc(Cl)cc1)=NC2C(N)=O (stereo not given) | 4000 nM | 0.02 | 0.01 | 20 mL/min/kg | 15000 nM | 27 mL/min/kg |  | 29 mL/min/kg | 0.02 | 32 mL/min/kg | 
19 | Cc1nnc2n1-c1ccccc1C(c1ccc(Cl)cc1)=NC2 |  |  |  |  | 1800 nM |  |  |  |  |  | 
20 | Cc1noc2c1-c1ccccc1C(c1ccccc1)=N[C@H]2CC(N)=O | 250 nM | 0.12 | 0.16 | < 5 mL/min/kg | 110 nM | 28 mL/min/kg | 0.2 | 17 mL/min/kg | 0.19 | 10 mL/min/kg | 
21 | Cc1noc(N)c1-c1ccccc1 |  |  |  |  | 20000 nM |  |  |  |  |  | 
22 | COc1nccc2c1C(c1ccc(Cl)cc1)=NCc1onc(C)c1-2 |  |  |  |  | 440 nM |  |  |  |  |  | 
23 | Cc1noc2c1-c1ccc(-c3ccc(N)nc3)cc1C(c1ccc(Cl)cc1)=N[C@H]2CC(N)=O | 33 nM | 0.02 | 0.02 | 13 mL/min/kg | 7 nM | 34 mL/min/kg | 0.09 | 25 mL/min/kg | 0.04 | 36 mL/min/kg | Vd [12]: 5.4 L/kg; clearance [14]: 127 mL/min/kg; CL free [16]: 1400 mL/min/kg; half-life [17]: 40.8 min; QH [20]: 230%
24 | Cc1ccc(C2=N[C@@H](CC(N)=O)c3onc(C)c3-c3ccccc32)cc1 | 170 nM | 0.08 | 0.07 | 11 mL/min/kg | 52 nM | 49 mL/min/kg | 0.1 | 29 mL/min/kg | 0.1 | 78 mL/min/kg | 
25 | Cc1nsc2c1C(c1ccc(Cl)cc1)=NCc1onc(C)c1-2 | > 4000 nM |  |  |  | > 80000 nM |  |  |  |  |  | 
26 | Cc1noc2c1-c1ccccc1C(c1ccc(Cl)cc1)=N[C@H]2CC(N)C(F)(F)F (stereo not given in full) | > 4000 nM | 0.01 | 0.01 | 13 mL/min/kg | 11000 nM | 38 mL/min/kg | 0.01 | 27 mL/min/kg | 0.01 | 41 mL/min/kg | 
27 | COCCNC(=O)C[C@@H]1N=C(c2ccc(Cl)cc2)c2ccccc2-c2c(C)noc21 | 270 nM | 0.03 | 0.01 | 19 mL/min/kg | 56 nM | 45 mL/min/kg | 0.07 | 30 mL/min/kg | < 0.01 | 82 mL/min/kg | Cmax [11]: 380 nM; Vd [12]: 1.8 L/kg; bioavailability [13]: 11%; clearance [14]: 36.7 mL/min/kg; fAUC [15]: 0.084 µM·h; CL free [16]: 517 mL/min/kg; half-life [17]: 72 min; Tmax [18]: 40.2 min; AUC(0-inf) [19]: 1.2 µM·h; QH [20]: 66%
28 | CNc1ccc2c(n1)C(c1ccc(Cl)cc1)=NCc1onc(C)c1-2 | 440 nM |  |  |  | 59 nM |  |  |  |  |  | 
